Rows were chosen to be rich in hits. Some 9.4% of all compounds tested hit in one or more screens of this group.
T cruzi inh: inhibitors of intracellular T. cruzi growth, primary screen, luminescence, NIH3T3 host cells. T. cruzi beta-gal in NIH3T3, 90 h. inhibition, % (no concentration beside the values). 300,000 tested, 1.4% active. AID 1885, 2009;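 active = mean inhibition across valid replicates above about 55%, limit read from the data; inconclusive = mean below that limit but half or more replicates reach it; inactive = mean below it, under half of replicates reach it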;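 also: signal also drops with host cell toxicity which is not excluded here; higher percent means less beta-gal luminescence so fewer parasites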
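System: mouse NIH/3T3 fibroblasts infected with β-gal-expressing T. cruzi Tulahuen C4 / Input: NIH/3T3 cells, 5,000 per well / Buffer or medium: Low-serum DMEM with 2% FBS / Probe or stimulus: 5000 reporter trypomastigotes per well / Schedule: ≥90 h infection period, 3 h prior cell attachment / Measured by: GalScreen luminescence, 60 min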
Mdm2 MdmX PPI: inhibitors of human Mdm2-MdmX association, primary screen, cell-based, luminescence, split luciferase, SaOS-2, uHTS; Protein Mdm4 (Homo sapiens) + E3 ubiquitin-protein ligase Mdm2 (Homo sapiens), …; SaOS-2 split-luciferase Mdm2/MdmX complementation; inhibition, % at 8 µM; 330,000 tested, 3% active; AID 485346, 2010;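 active = inhibition of at least 50% at 8 µM in the primary screen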
Target sequence (O15151 whole entry, looked up): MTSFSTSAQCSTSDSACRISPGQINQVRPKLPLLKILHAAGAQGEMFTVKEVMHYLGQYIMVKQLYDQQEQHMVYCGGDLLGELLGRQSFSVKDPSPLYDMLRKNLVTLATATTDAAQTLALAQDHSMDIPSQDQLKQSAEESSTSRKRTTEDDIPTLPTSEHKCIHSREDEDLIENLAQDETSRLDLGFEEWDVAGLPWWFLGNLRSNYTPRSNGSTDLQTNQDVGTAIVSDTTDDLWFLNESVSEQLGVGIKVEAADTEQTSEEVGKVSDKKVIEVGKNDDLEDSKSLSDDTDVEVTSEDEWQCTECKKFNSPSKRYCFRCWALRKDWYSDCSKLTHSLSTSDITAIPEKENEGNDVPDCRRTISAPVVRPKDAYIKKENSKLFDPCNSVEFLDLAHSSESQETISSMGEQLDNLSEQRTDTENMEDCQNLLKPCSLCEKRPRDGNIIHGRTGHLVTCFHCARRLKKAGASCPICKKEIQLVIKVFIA
Target sequence (Q00987 whole entry, looked up): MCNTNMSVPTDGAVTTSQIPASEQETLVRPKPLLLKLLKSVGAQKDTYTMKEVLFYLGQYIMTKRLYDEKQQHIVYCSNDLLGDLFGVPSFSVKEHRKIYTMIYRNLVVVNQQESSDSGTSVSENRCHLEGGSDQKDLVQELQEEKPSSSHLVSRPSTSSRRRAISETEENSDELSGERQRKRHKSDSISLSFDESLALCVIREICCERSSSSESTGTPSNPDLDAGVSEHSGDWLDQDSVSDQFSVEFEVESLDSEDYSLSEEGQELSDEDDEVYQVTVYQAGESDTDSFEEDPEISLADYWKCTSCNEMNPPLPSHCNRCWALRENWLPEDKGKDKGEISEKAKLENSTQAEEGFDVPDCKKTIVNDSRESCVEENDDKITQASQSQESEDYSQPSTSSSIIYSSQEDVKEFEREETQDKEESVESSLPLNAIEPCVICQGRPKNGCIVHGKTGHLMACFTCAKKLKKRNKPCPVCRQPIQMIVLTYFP
Beta cell apopt: inhibitors of cytokine-induced beta cell apoptosis, primary screen, luminescence; INS-1E cytokine-induced death, ATP luminescence, 48 h; percent of positive-control rescue, neutral wells zero; protection from apoptosis, % (no concentration beside the values); 300,000 tested, 0.8% active;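 active = Every replicate reaches about 75%, or at least half do and their mean reaches it too, limit read from the data; inconclusive = At least half of replicates reach the limit but their mean does not; inactive = Under half of replicates reach the limit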;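 also: higher means more ATP so stronger rescue from cytokine killing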
L major viab: Leishmania major promastigote growth inhibition, primary screen; Leishmania major promastigotes, resazurin fluorescence viability; inhibition, % at 10 µM; 200,000 tested, 9% active; AID 1063, 2008; in the data active = inhibition above about 50%;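 also: promastigotes grown with compound for 44 hours at 28 °C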
CSC inhib: cancer stem cell viability inhibitors, primary screen, luminescence. AID 2717, 2010. inhibition, % at 7.5 µM. cancer stem cell-like cells viability. 300,000 tested, 1.1% active; in the data active = inhibition above about 75%; inconclusive = no clear call, values can overlap the other calls; tested in HMLE shEcad cells
SKKanGAS inh: S. pyogenes SKKanGAS growth inhibitors in kanamycin, primary screen, streptokinase expression inhibitor project, SKKanGAS strain, BacTiter-Glo luminescence; inhibition, % at 7.5 µM; 300,000 tested, 1.3% active; AID 1662, 2009; 6 h;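 active = mean replicate score, as percent of positive control median, at least 50; inconclusive = mean below 50 but one replicate at or above 50; inactive = mean and every replicate below 50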;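 also: strain carries kanamycin resistance gene driven by streptokinase promoter and grows in 40 µg/ml kanamycin; loss of luminescence reflects streptokinase promoter inhibition or plain growth inhibition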
Mdm2-MdmX conf: Mdm2-MdmX complex disruptors, retested hits, confirmation, luminescence, single concentration | 10,000 tested, 55% active | Mdm2-MdmX binding, luminescent assay | inhibition, % at 8 µM | shares compounds with Mdm2 MdmX PPI; in the data active = inhibition above about 40%
Full FLuc ctr: full-length luciferase signal inhibition, confirmation, counter-screen for Mdm2/MdmX interaction inhibitor project, cell-based, single concentration, SaOS-2. SaOS-2 full-length luciferase counterscreen, luminescence. shares compounds with Mdm2 MdmX PPI. AID 504607, 2011. inhibition, % at 8 µM. 6,200 tested, 77% active;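 active = mean inhibition at 8 µM reaching about 37%, which flags the compound as non-specific, limit read from the data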;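 also: p53-null SaOS-2 cells with luciferase driven by a doxycycline-inducible promoter; compound on cells about two nights before reading with doxycycline added after day one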
Large screens that a line does not name were inactive (follow-up assays come after a bar, where shown).

CC(C)CC(=O)O/N=C1\C(=O)N(Cc2ccc(Cl)cc2)c2ccc([N+](=O)[O-])cc21	T cruzi inh 58.0, Mdm2 MdmX PPI 59.5 (no result: CSC inhib) | Mdm2-MdmX conf inactive
CN(C(=O)c1ccco1)c1nc(-c2ccccc2)cs1	none (no result: L major viab)
O=C1c2cc(F)ccc2-n2c1nc1ccccc1c2=O	Mdm2 MdmX PPI 63.2 (no result: L major viab) | Mdm2-MdmX conf inactive | Full FLuc ctr inactive
CC1(C)Cc2c(sc(NC(=O)c3ccc4ncsc4c3)c2C(N)=O)C(C)(C)N1	Mdm2 MdmX PPI 74.8, L major viab 77.8 | Mdm2-MdmX conf inactive
Cc1ccc(-c2nnc(-c3ccc4c(c3)OCO4)o2)cc1	none (no result: SKKanGAS inh)
CCCCn1c(=O)c(C(=O)N/N=C/c2ccc(F)cc2)c(O)c2ccccc21	none
C/C(=N\NC(=O)c1ccccc1O)c1ccc(NC(=O)Cc2ccccc2)cc1	Mdm2 MdmX PPI 51 (no result: L major viab) | Mdm2-MdmX conf inactive
COc1ccc(-c2nnc(Nc3nc4c(OC)cccc4s3)o2)c(OC)c1	Mdm2 MdmX PPI 68, L major viab 94 (no result: Beta cell apopt, CSC inhib) | Mdm2-MdmX conf 58 | Full FLuc ctr 48
CC(NC(=O)c1ccc(CS(C)(=O)=O)cc1)C1CC2CCC1C2 (stereo not given)	none (no result: L major viab)
O=C(c1cccc(S(=O)(=O)NCc2ccccc2)c1)N1CCN(c2cccc(C(F)(F)F)c2)CC1	Mdm2 MdmX PPI 62.3 (no result: L major viab) | Mdm2-MdmX conf 70.0 | Full FLuc ctr 55.5
Clc1ccc(-c2csc(=Nc3cccnc3)n2CCCn2ccnc2)cc1Cl	T cruzi inh 57, Mdm2 MdmX PPI 66, L major viab 99 | Mdm2-MdmX conf inactive | Full FLuc ctr 55
C[C@]12c3[nH]c4cc(-c5ccco5)ccc4c3CCN1C(=O)[C@@H](CC(=O)NCC13CC4CC(CC(C4)C1)C3)C[C@@H]2C(=O)N1CCOCC1	Mdm2 MdmX PPI 85 (no result: T cruzi inh, Beta cell apopt, L major viab, CSC inhib, SKKanGAS inh) | Mdm2-MdmX conf inactive
CC(=O)N1CCC(O)(c2ccc3c(c2)OCO3)CC1	none (no result: L major viab)
Cc1c(/C=N/NC(=O)c2cccs2)c2ccccc2n1Cc1ccccc1Cl	Mdm2 MdmX PPI 72 (no result: L major viab) | Mdm2-MdmX conf 65 | Full FLuc ctr 90
COC(=O)c1ccc(-c2nc(CN3CCCN(C(=O)c4ccco4)CC3)c(C)o2)cc1	none (no result: L major viab)
Cc1cc(C)nc(S/C=C/C(=O)c2ccc(F)cc2)n1	Mdm2 MdmX PPI 101 (no result: L major viab) | Mdm2-MdmX conf inactive
COc1ccc(N(C)C(=O)C2CCCN2S(=O)(=O)c2cccc3nsnc23)c(OC)c1 (stereo not given)	none (no result: L major viab)
Cc1cc(-c2nnc(CSc3nnc(NC(=O)c4ccc(C(C)(C)C)cc4)s3)o2)ccc1[N+](=O)[O-]	Mdm2 MdmX PPI 59.4 (no result: L major viab) | Mdm2-MdmX conf inactive
N#Cc1cnn2ccn(C3OC(CO)C(O)C3O)c12 (stereo not given)	none (no result: L major viab)
O=[N+]([O-])c1ccc(NC(=S)NCCc2ccc(Cl)cc2)cc1	Mdm2 MdmX PPI 92.8, Beta cell apopt 86.7, L major viab 91.4, CSC inhib 195.5, SKKanGAS inh 98.5 | Mdm2-MdmX conf 80.8 | Full FLuc ctr 45.7
O=C(Cn1cnc2c(nnn2Cc2ccc(F)cc2)c1=O)Nc1ccccc1	none (no result: L major viab)
CN(c1ccccc1)S(=O)(=O)c1ccc(Cl)nc1	none
CC(C)(C)NC(=O)C[C@H]1C[C@H](C(=O)N2CCOCC2)[C@@]2(CCC3CCCC3)c3[nH]c4cc(-c5ccco5)ccc4c3CCN2C1=O	Mdm2 MdmX PPI 73 (no result: T cruzi inh, Beta cell apopt, L major viab, CSC inhib, SKKanGAS inh) | Mdm2-MdmX conf inactive
S=C1NC2(CCCCC2)Nc2ccccc21	none
O=C(C1=C(c2ccccc2)C(=O)c2ccccc2C1=O)c1ccccc1	none (no result: Mdm2 MdmX PPI, Beta cell apopt, CSC inhib)
COc1ccc(N2CCN(S(=O)(=O)c3ccc4c(c3)NC(=O)C(C)S4)CC2)cc1 (stereo not given)	none (no result: L major viab)
CC[C@]12c3[nH]c4ccc(Cl)cc4c3CCN1C(=O)[C@@H](CC(=O)NC/C=C(\C)CCC=C(C)C)C[C@@H]2C(=O)N1CCN(C(=O)c2ccco2)CC1	Mdm2 MdmX PPI 66 (no result: T cruzi inh, Beta cell apopt, L major viab, CSC inhib, SKKanGAS inh) | Mdm2-MdmX conf inactive
O=C(O)c1ccc(Sc2nnnn2-c2ccccc2)c([N+](=O)[O-])c1	none
O=C(c1cnn2c(C(F)(F)F)cc(-c3cccs3)nc12)N1CCN(C(c2ccccc2)c2ccccc2)CC1	Mdm2 MdmX PPI 61.7, L major viab 97.4 | Mdm2-MdmX conf 59.0 | Full FLuc ctr 67.8
Cc1oc(-c2ccc(Cl)cc2)nc1CN1CCC(C(=O)N2CCc3ccccc3C2)CC1	Mdm2 MdmX PPI 51.6 | Mdm2-MdmX conf inactive | Full FLuc ctr 58.5
COc1ccccc1/C=C/C(=O)OCC(=O)NCc1ccc2c(c1)OCO2	none (no result: T cruzi inh, L major viab, SKKanGAS inh)
O=C(COC(=O)c1cn(-c2ccccc2)nc1-c1ccccc1)c1ccc([N+](=O)[O-])cc1	none
Cc1ccc(CSCc2nnc(SCC(=O)N3CCN(c4ccccc4)CC3)n2C)cc1	none
Cc1onc(-c2ccccc2)c1C(=O)Nc1sc2c(c1C#N)CCC(C)C2 (stereo not given)	Mdm2 MdmX PPI 59.3, CSC inhib 139.1 | Mdm2-MdmX conf 54.6 | Full FLuc ctr 55.9
CC(NC(=O)COC(=O)C1CSC2(C)CCC(=O)N12)C12CC3CC(CC(C3)C1)C2 (stereo not given)	none
CNC(=O)C(=O)NCCN1CCN(C(=O)c2ccc([N+](=O)[O-])cc2)CC1	none
COC(=O)c1c(C)[nH]c(-c2csc(N)n2)c1C	Mdm2 MdmX PPI 65 | Mdm2-MdmX conf 61 | Full FLuc ctr 85
O=[N+]([O-])c1ccc(Sc2cccc3cccnc23)c([N+](=O)[O-])c1	Mdm2 MdmX PPI 93.0, Beta cell apopt 80.0, L major viab 95.6 (no result: SKKanGAS inh) | Mdm2-MdmX conf 86.5 | Full FLuc ctr 56.5
COc1ccc(O)c(/C=N/Nc2nc(Nc3ccccc3)nc(-n3nc(C)cc3C)n2)c1	Mdm2 MdmX PPI 75.1, Beta cell apopt 96.0, L major viab 100.5, CSC inhib 92.4, SKKanGAS inh 103.0 | Mdm2-MdmX conf 43.8 | Full FLuc ctr 83.8
O=C(c1ccc(Cl)c(S(=O)(=O)N2CCc3ccccc32)c1)N1CCN(c2ccccc2O)CC1	Mdm2 MdmX PPI 54 (no result: T cruzi inh, L major viab, SKKanGAS inh) | Mdm2-MdmX conf inactive
O=[N+]([O-])c1ccc(NC(=S)NCc2ccc(F)cc2)cc1	Mdm2 MdmX PPI 73.7 (no result: Beta cell apopt, L major viab) | Mdm2-MdmX conf inactive
O=C(Cc1ccccc1)NNS(=O)(=O)c1ccc(F)cc1	none

Compound activity deposited in PubChem BioAssay by several laboratories.
